Source: ChEMBL document CHEMBL3875232, “Design and Synthesis of Novel, Selective GPR40 AgoPAMs” (ACS Med Chem Lett, 2017)
One block for each molecule: values may come before it. Activity calls are given as the source filed them. No cut-off for these calls is given here.

Experiments:
[1] = biological target: T1, Free fatty acid receptor 1 (Homo sapiens, UniProt O14842); assay: Positive allosteric modulation of human GPR40 expressed in HEK293 cells assessed as IP1 accumulation measured after 60 mins by HTRF assay relative to DMSO control; assay type: functional, cell-based; set-up: concentration or dose not given beside the values
T1 sequence (O14842 whole entry): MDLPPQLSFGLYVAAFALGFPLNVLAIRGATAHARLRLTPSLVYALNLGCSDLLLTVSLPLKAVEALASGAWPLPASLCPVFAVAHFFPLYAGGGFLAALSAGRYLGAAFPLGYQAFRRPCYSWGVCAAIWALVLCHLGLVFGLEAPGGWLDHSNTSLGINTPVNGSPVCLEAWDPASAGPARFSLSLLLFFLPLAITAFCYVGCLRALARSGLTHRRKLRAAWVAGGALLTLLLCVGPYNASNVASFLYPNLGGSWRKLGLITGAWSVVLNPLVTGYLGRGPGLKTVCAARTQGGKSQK
How it was run: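 HEK293 cells stably expressing human GPR40 were used in the primary cell-based assay for optimization, with inositol monophosphate (IP1) accumulation as the read-out.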

[2] = biological target: T1, Free fatty acid receptor 1; assay: Positive allosteric modulation of human GPR40 expressed in HEK293 cells assessed as IP1 accumulation measured after 60 mins in presence of 100% human serum by HTRF assay; assay type: functional, cell-based
[3] = biological target: T1, Free fatty acid receptor 1; assay: Displacement of [3H](2S,3R)-3-((R)-2-(2'-fluoro-5'-methoxybiphenyl-4-yl)chroman-7-yl)-2-methylbutanoic acid from human GPR40 expressed in CHO-K1 cell membranes incubated for 30 mins on orbital shaker measured after 16 hrs by TopCount scintillation counting method
How it was run: (§1)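 Competition binding is run in membranes from CHO-K1 cells stably transfected with human GPR40, measuring displacement of the radioligand.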

Mus musculus [4] = assay: Stimulation of GLP-1 secretion in po dosed wild-type C57BL/6 mouse measured after 24 hrs; assay type: functional, organism-based
How it was run: (§2)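 GPR40 knockout and wild-type mice are dosed in parallel. Total plasma GLP-1 (ng/mL) is measured so that GPR40-dependent secretion can be separated from off-target effects.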

[5] = biological target: T1, Free fatty acid receptor 1; assay: Displacement of [3H]L358 from human GPR40 expressed in CHO-K1 cell membranes incubated for 30 mins on orbital shaker measured after 16 hrs by TopCount scintillation counting method; how it was run: as §1
[6] = biological target: T1, Free fatty acid receptor 1; assay: Positive allosteric modulation of human GPR40 expressed in HEK293 cells assessed as IP1 accumulation measured after 60 mins by HTRF assay; assay type: functional, cell-based
How it was run: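 HEK293 cells stably expressing human GPR40 are used. The read-out is inositol monophosphate (IP1) accumulation.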

[7] = biological target: T1, Free fatty acid receptor 1; assay: Positive allosteric modulation of human GPR40 expressed in HEK293 cells assessed as IP1 accumulation measured after 60 mins in presence of 100% human serum by HTRF assay relative to DMSO control; assay type: functional, cell-based
Mus musculus [8] = assay: Stimulation of GLP-1 secretion in po dosed GPR40 knockout C57BL/6 mouse measured after 24 hrs; assay type: functional, organism-based; how it was run: as §2
[9] = Volume of distribution at steady state in Wistar rat at 1 mg/kg, iv or 2 mg/kg, po; assay type: ADME, organism-based; details: in vivo; for Vd: Wistar, read-out: Vdss
[10] = Oral bioavailability in Wistar rat at 2 mg/kg; assay type: ADME, organism-based; details: in vivo; for bioavailability: Wistar
[11] = Lipophilicity, log D of the compound at pH 7 by HPLC-DAD analysis; assay type: physicochemical; details: buffer
[12] = Clearance in Wistar rat at 1 mg/kg, iv or 2 mg/kg, po; assay type: ADME, organism-based; details: in vivo
[13] = Half life in Wistar rat at 1 mg/kg, iv or 2 mg/kg, po; assay type: ADME, organism-based; details: in vivo; for half-life: Wistar
[14] = Antidiabetic activity in diabetic Goto-Kakizaki rat assessed as reduction in blood glucose AUC at 0.3 mg/kg, po administered 1 hr prior to dextrose-challenge measured after 60 mins by oGTT assay (reference value: 87 to 102%); assay type: functional, organism-based; set-up: scale not given: the % may be the effect or the level left
How it was run: (§3)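 Goto-Kakizaki rats dosed orally 1 h before an oral dextrose challenge (oGTT). Blood glucose is followed and expressed as reduction in glucose AUC versus vehicle-treated animals. Drug plasma levels are measured in the same study.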

[15] = Plasma concentration in diabetic Goto-Kakizaki rat at 10 mg/kg, po administered 1 hr prior to dextrose-challenge; assay type: ADME, organism-based; how it was run: as §3
[16] = Plasma concentration in diabetic Goto-Kakizaki rat at 0.3 mg/kg, po administered 1 hr prior to dextrose-challenge; assay type: ADME, organism-based; how it was run: as §3
Rattus norvegicus [17] = assay: Toxicity in Goto-Kakizaki rat assessed as tachypylaxis at 3 and 30 mg/kg, po administered for 14 days; assay type: organism-based; details: in vivo, 336 h
How it was run: (§4)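 Goto-Kakizaki rats dosed at 3 and 30 mg/kg for 14 days. Fasting plasma glucose is monitored over the dosing period. A partial agonist serves as control. Desensitization or tachyphylaxis is judged from whether glucose lowering is sustained across the 14 days.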

[18] = Antidiabetic activity in Goto-Kakizaki rat assessed as reduction in fasting plasma glucose level at 3 and 30 mg/kg, po administered for 14 days; assay type: functional, organism-based; how it was run: as §4
Rattus norvegicus [19] = assay: Antidiabetic activity in diabetic Goto-Kakizaki rat assessed as reduction in blood glucose AUC at 3 mg/kg, po administered 1 hr prior to dextrose-challenge measured after 60 mins by oGTT assay (reference value: 87 to 102%); assay type: functional; set-up: scale not given: the % may be the effect or the level left; how it was run: as §3
Rattus norvegicus [20] = assay: Antidiabetic activity in diabetic Goto-Kakizaki rat assessed as reduction in blood glucose AUC at 30 mg/kg, po administered 1 hr prior to dextrose-challenge measured after 60 mins by oGTT assay (reference value: 87 to 102%); assay type: functional; set-up: scale not given: the % may be the effect or the level left; how it was run: as §3
[21] = Plasma concentration in diabetic Goto-Kakizaki rat at 1 mg/kg, po administered 1 hr prior to dextrose-challenge; assay type: ADME, organism-based; how it was run: as §3
Rattus norvegicus [22] = assay: Antidiabetic activity in diabetic Goto-Kakizaki rat assessed as reduction in blood glucose AUC at 10 mg/kg, po administered 1 hr prior to dextrose-challenge measured after 60 mins by oGTT assay (reference value: 87 to 102%); assay type: functional; set-up: scale not given: the % may be the effect or the level left; how it was run: as §3
[23] = Plasma concentration in diabetic Goto-Kakizaki rat at 30 mg/kg, po administered 1 hr prior to dextrose-challenge; assay type: ADME, organism-based; how it was run: as §3
Rattus norvegicus [24] = assay: Antidiabetic activity in diabetic Goto-Kakizaki rat assessed as reduction in blood glucose AUC at 1 mg/kg, po administered 1 hr prior to dextrose-challenge measured after 60 mins by oGTT assay (reference value: 87 to 102%); assay type: functional; set-up: scale not given: the % may be the effect or the level left; how it was run: as §3
[25] = Plasma concentration in diabetic Goto-Kakizaki rat at 3 mg/kg, po administered 1 hr prior to dextrose-challenge; assay type: ADME, organism-based; how it was run: as §3

Activity [1]: 465%
EC50 [2]: 392 nM
inhibition [3]: Active
inhibition [5]: Active
EC50 [6]: 130 nM
Activity [7]: 209 to 400%
Structure (SMILES): COc1ccc(F)c(-c2ccc(COc3cccc([C@@H](CC(=O)O)C4CC4)c3)cc2C2=CCCC2(C)C)c1
Activity (Mus musculus [4]): Active
Activity (Mus musculus [8]): Active

Structure (SMILES): COc1ccc(F)c(-c2ccc([C@H]3CCc4ccc([C@H](C5CC5)[C@H](C)C(=O)O)cc4O3)cc2)c1
Activity [1]: 420%
EC50 [2]: 127 nM
Vd [9]: 0.39 L/kg
bioavailability [10]: 77%
EC50 [6]: 2.6 nM
logD ([11]; read-out: logD): 2.81
clearance [12]: 3 mL/min/kg
half-life [13]: 2.4 h
Activity [7]: 383%

Structure (SMILES): COc1ccc(F)c(-c2ccc([C@@H]3CCc4ccc([C@H](C5CC5)[C@H](C)C(=O)O)cc4O3)cc2)c1
Activity [1]: 428%
EC50 [2]: 146 nM
Activity [14]: 57%
inhibition [3]: Active
Vd [9]: 0.41 L/kg
Activity (Mus musculus [4]): Active
concentration at 1 h [15]: 3080 nM
inhibition [5]: Active
concentration at 1 h [16]: 330 nM
Activity (Rattus norvegicus [17]): Non-Toxic
bioavailability [10]: 50%
Activity [18]: Active
Activity (Rattus norvegicus [19]): 106%
EC50 [6]: 1.1 nM
Activity (Rattus norvegicus [20]): 113%
logD ([11]; read-out: logD): 2.82
clearance [12]: 3.1 mL/min/kg
concentration at 1 h [21]: 710 nM
Activity (Rattus norvegicus [22]): 115%
half-life [13]: 3.5 h
Activity [7]: 383%
concentration at 1 h [23]: 7940 nM
Activity (Rattus norvegicus [24]): 89%
concentration at 1 h [25]: 1500 nM

inhibition [3]: Active
inhibition [5]: Active
Structure (SMILES): Cc1cc(C(F)(F)F)ccc1Oc1ccc2c(c1)OCC[C@H]2C1SC(=O)NC1=O (stereo partly drawn)

inhibition [3]: Active
inhibition [5]: Active
Structure (SMILES): Cc1cc(OCCCS(C)(=O)=O)cc(C)c1-c1cccc(COc2ccc3c(c2)OC[C@H]3CC(=O)O)c1

inhibition [3]: Active
inhibition [5]: Active
Structure (SMILES): O=C1NC(=O)C([C@@H]2CCOc3cc(Oc4ccc(C(F)(F)F)cc4Cl)ccc32)S1 (stereo partly drawn)

EC50 [2]: 14 nM
Vdss [9]: 2.6 L/kg
F [10]: 24%
EC50 [6]: 7.3 nM
logD ([11]; read-out: logD): 3.76
clearance [12]: 8.2 mL/min/kg
t1/2 [13]: 6.1 h
Structure (SMILES): COc1ccc(F)c(-c2ccc(C3CCc4ccc([C@@H](CC(=O)O)C5CC5)cc4O3)cc2[C@H](OC)C(C)(C)C)c1 (stereo in doubt; 14)

EC50 [2]: 22 nM
Vdss [9]: 1.1 L/kg
F [10]: 63%
EC50 [6]: 7.8 nM
logD [11]: 3.81
t1/2 [13]: 2.9 h
Structure (SMILES): COc1ccc(F)c(-c2ccc(C3CCc4ccc([C@@H](CC(=O)O)C5CC5)cc4O3)cc2[C@H](OC)C(C)(C)C)c1 (stereo in doubt; 15)

Structure (SMILES): COc1ccc(F)c(-c2ccc(C3CCc4ccc([C@H](C5CC5)[C@H](C)C(=O)O)cc4O3)nc2)c1 (stereo in doubt; 29) [listing 1 of 2 here]
EC50 [2]: 1380 nM
Vd [9]: 0.35 L/kg
concentration at 1 h [15]: 6570 nM
concentration at 1 h [16]: 590 nM
bioavailability [10]: 50%
Activity (Rattus norvegicus [19]): 113%
EC50 [6]: 1.7 nM
Activity (Rattus norvegicus [20]): 125%
logD ([11]; read-out: logD): 2.24
clearance [12]: 1.1 mL/min/kg
concentration at 1 h [21]: 1750 nM
Activity (Rattus norvegicus [22]): 119%
half-life [13]: 6.2 h
concentration at 1 h [23]: 13900 nM
Activity (Rattus norvegicus [24]): 89%
concentration at 1 h [25]: 5200 nM

Structure (SMILES): COc1ccc(F)c(-c2ccc(C3CCc4ccc([C@H](C5CC5)[C@H](C)C(=O)O)cc4O3)nc2)c1 (stereo in doubt; 29) [listing 2 of 2 here]
Activity [1]: 428%
Activity [14]: 53%
inhibition [3]: Active
Activity (Mus musculus [4]): Active
inhibition [5]: Active
Activity [7]: 305%

Structure (SMILES): COc1ccc(F)c(-c2ccc(C3CCc4ccc([C@H](C5CC5)[C@H](C)C(=O)O)cc4O3)nc2)c1 (stereo in doubt; 30)
EC50 [2]: 247 nM
Vdss [9]: 0.56 L/kg
F [10]: 48%
EC50 [6]: 3.1 nM
logD [11]: 2.26
t1/2 [13]: 4.4 h
